Compound activity as filed in PubChem.
pPAFAH inh = pPAFAH enzyme inhibitors, primary screen, biochemical, fluorescence polarization, human; Platelet-activating factor acetylhydrolase (Homo sapiens), Q13093; recombinant pPAFAH, FP-rhodamine probe fluorescence polarization; inhibition, % at 3.39 µM; actives 1.5% (n = 330,000);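 active means inhibition above the mean inhibition across the screen plus 3 SD, cut at about 25% in these data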;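 further: inhibitors block binding of the rhodamine activity-based probe so polarization drops; 0% = enzyme with DMSO and 100% = wells lacking pPAFAH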
Target sequence (Q13093 whole entry, looked up): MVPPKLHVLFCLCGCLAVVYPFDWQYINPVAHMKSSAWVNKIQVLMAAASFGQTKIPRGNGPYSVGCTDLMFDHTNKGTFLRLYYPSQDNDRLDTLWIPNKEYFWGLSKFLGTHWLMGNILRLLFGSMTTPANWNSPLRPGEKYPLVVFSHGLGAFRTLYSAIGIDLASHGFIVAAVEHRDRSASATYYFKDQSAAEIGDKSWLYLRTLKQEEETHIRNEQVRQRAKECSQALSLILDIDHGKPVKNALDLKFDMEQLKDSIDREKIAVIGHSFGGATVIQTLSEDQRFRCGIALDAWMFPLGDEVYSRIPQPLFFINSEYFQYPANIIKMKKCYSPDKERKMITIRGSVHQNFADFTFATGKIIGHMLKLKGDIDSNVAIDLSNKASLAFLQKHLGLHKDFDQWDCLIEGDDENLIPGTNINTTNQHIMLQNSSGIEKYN
UCH37 inh = inhibitors of human UCH37 deubiquitinase, primary screen, biochemical, Ub-AMC cleavage, fluorescence | Ubiquitin carboxyl-terminal hydrolase isozyme L5 (Homo sapiens), Q9Y5K5 | purified proteasome/UCH37 | inhibition, % (test concentration not listed) | actives 0.33% (n = 330,000);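 active means mean inhibition over replicate wells above about 20%, limit read from the data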;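 further: 0% = compound-free wells with enzyme and 100% = wells lacking proteasome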
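assay system = human UCH37 enzyme supplied as purified proteasome complex | amount = proteasome at 0.15 nM in the dispensed enzyme solution | schedule = 30 min compound-proteasome preincubation then 25 min substrate reaction, room temperature | measured by = fluorescence, ex 355 nm, em 460 nm | benchmarks = no-proteasome wells (full inhibition) and compound-free wells (no inhibition)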
GRIN3A LBD mod = binders of NR3A ligand-binding domain, primary screen, biophysical, differential scanning fluorimetry, uHTS; Tm shift relative to glycine control, % at 25 µM; actives 2.5% (n = 340,000); AID 1259313, 2017; NR3A LBD differential scanning fluorimetry, Tm shift; 0% = protein alone, 100% = glycine-bound protein;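 active means melting temperature shift of at least 10% of the positive control shift, at one fixed dose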
PAFAH1B2 FP inh = PAFAH1B2 enzyme inhibitors, primary screen, biochemical, fluorescence polarization, human. Platelet-activating factor acetylhydrolase IB subunit alpha2 (Homo sapiens), P68402. recombinant PAFAH1B2, FP-rhodamine activity probe. inhibition, % at 3.39 µM. actives 1.2% (n = 340,000). AID 492953, 2010;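 active means inhibition above the mean of all tested compounds plus 3 SD, cut at about 24% in these data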;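 further: 0% = enzyme with DMSO and 100% = wells lacking PAFAH1B2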
Target sequence (P68402 whole entry, looked up): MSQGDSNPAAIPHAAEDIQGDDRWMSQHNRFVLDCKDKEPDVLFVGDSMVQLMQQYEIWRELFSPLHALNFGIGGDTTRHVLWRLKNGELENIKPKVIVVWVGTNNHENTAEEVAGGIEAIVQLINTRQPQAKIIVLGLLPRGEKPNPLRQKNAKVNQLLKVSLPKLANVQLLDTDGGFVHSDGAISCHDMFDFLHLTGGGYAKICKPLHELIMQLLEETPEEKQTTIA
PAFAH2 FP inh = PAFAH2 enzyme inhibitors, primary screen, biochemical, fluorescence polarization, human | recombinant PAFAH2, FP-rhodamine activity probe | actives 0.99% (n = 340,000) | Platelet-activating factor acetylhydrolase 2, cytoplasmic (Homo sapiens), Q99487 | AID 492956, 2010 | inhibition, % at 3.39 µM;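 active means inhibition above the mean over all tested compounds plus 3 SD, cut at about 30% in these data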;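 further: inhibitors block probe labeling of enzyme so polarization drops; 0% = enzyme with DMSO and 100% = wells lacking PAFAH2 protein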
PAFAH1B3 inh = PAFAH1B3 enzyme inhibitors, primary screen, biochemical, fluorescence polarization, human | Platelet-activating factor acetylhydrolase IB subunit alpha1 (Homo sapiens), Q15102 | inhibition, % at 3.39 µM | recombinant PAFAH1B3, FP-rhodamine probe | actives 0.28% (n = 340,000) | AID 492972, 2010;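 active means inhibition above the screen-wide average of all tested compounds plus 3 SD, cut at about 25% in these data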;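 further: 0% = enzyme with DMSO only and 100% = wells lacking PAFAH1B3 protein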
* hit, by the source's call; i = inactive; . = not tested or not shown; ! = a repeat was not active. An excerpt weighted towards active compounds, which were near 4.8% of everything screened.

SMILES	pPAFAH inh	UCH37 inh	GRIN3A LBD mod	PAFAH1B2 FP inh	PAFAH2 FP inh	PAFAH1B3 inh
C=CCN1C(=O)/C(=C/c2cccs2)SC1=NS(=O)(=O)c1ccc(F)cc1	.	0.9	.	.	.	.
CSc1ccccc1OCc1cc(C(=O)N(C)Cc2nonc2C)no1	11.8	2.5	13.1*	4.3	-2.5	2.3
COc1ccc(C=NNc2snc(SC)c2C#N)cc1OC	.	-7.1	.	.	.	.
COc1ccc(C=Nn2c(-c3n[nH]c4c3CCC4)n[nH]c2=S)c(OC)c1OC	.	4.3	.	.	.	.
CCOC(=O)C1CCCN(S(=O)(=O)c2cc3[nH]c(=O)c(=O)[nH]c3cc2C)C1 (stereo not given)	7.0	-46.6	-2.1	25.6*	0.8	3.7
O=c1ccc2ccc(Oc3ccc([N+](=O)[O-])cc3Cl)cc2o1	30.4*	-2.2	4.0	0.7	0.8	3.8
COc1ccc(/C(N)=N/OC(=O)Cc2cccs2)cc1OC	14.1	2.3	-3.4	-3.5	-1.1	9.1
COc1ccc(-c2nnc(OCc3ccccc3)c3ccccc23)cc1	15.3	-0.7	16.4*	2.8	-0.2	8.0
COc1ccc(C=NNc2ccc(C(=O)O)cc2)cc1OC	.	14.4	.	.	.	.
Cc1ccc(NC(=O)c2ncn(CC(=O)N[C@H](C)c3cccc4ccccc34)n2)cc1C	13.8	3.6	18.5*	2.2	-2.1	-7.0
COc1cccc(S(=O)(=O)NCc2ccc(C(=O)Nc3ccc(Cl)c(Cl)c3)cc2)c1	-18.8	3.4	25.4*	0.0	-12.8	-5.3
CC(C)c1c(C(=O)N/N=C/c2cccc(OCc3ccccc3)c2)nnn1-c1nonc1N	-9.0	.	24.0*	-15.3	-33.5	-14.5
CC(=O)Nc1ccc2nc(NS(=O)(=O)c3ccc(C)cc3)sc2c1	26.3*	-1.2	-1.5	6.5	1.0	13.8
CC(C)c1c(C(=O)N/N=C/c2ccc(OCc3ccccc3)cc2)nnn1-c1nonc1N	-2.8	.	32.4*	1.0	-0.9	7.2
CCOC(=O)/C(=N/Nc1ccccc1)c1csc(Nc2ccccc2)n1	1.9	.	26.1*	7.6	-1.1	11.2
CC1=Nc2ccccc2/C1=C/c1c(C)[nH]c2ccccc12	.	-58.6	0.2	3.5	-7.1	7.5
O=C(NCCC1=CCCCC1)C1CCCN(S(=O)(=O)c2ccccc2)C1 (stereo not given)	9.3	4.5	0.3	27.5*	4.1	3.7
COc1ccc(NC(=O)C(=O)NCCC2CCCCN2S(=O)(=O)c2cccs2)cc1 (stereo not given)	-2.4	2.9	2.5	7.1	12.4	0.1
COC(=O)/C=C1/S/C(=N/NC(=O)c2ccc(OC)cc2)NC1=O	-1.1	25.0*	0.8	2.4	1.6	2.2
CCOC(=O)N/N=C/c1c(C)nn(-c2cccc(C(F)(F)F)c2)c1Cl	10.3	.	-4.2	5.8	-2.6	6.2
O=C(c1cc(-c2ccc(Cl)cc2)on1)N1CCOCC1	4.0	5.0	-1.8	0.9	-3.4	2.2
CC(C)(C)NC(=O)C(=O)NN=Cc1cccs1	.	6.6	.	.	.	.
O=C(CC1SC(=Nc2ccccc2)N(CCc2c[nH]c3ccccc23)C1=O)Nc1ccccc1F (stereo not given)	0.1	3.5	20.7*	3.2	-24.8	-1.1
Oc1oc(-c2ccccc2)nc1C=Nc1ccccc1	3.2	4.1	-31.6	4.8	27.9	6.3
CC(=NNS(=O)(=O)c1ccccc1)c1c[nH]c2ccccc12	.	2.6	.	.	.	.
SMILES	pPAFAH inh	UCH37 inh	GRIN3A LBD mod	PAFAH1B2 FP inh	PAFAH2 FP inh	PAFAH1B3 inh
Brc1csc(C=NNc2nc3ccccc3s2)c1	.	-0.4	.	.	.	.
COc1ccc(C2CC(c3ccc4ccccc4c3)=NN2C(=O)CSc2ncccn2)cc1 (stereo not given)	8.1	-47.0	19.2*	-4.3	-0.2	2.9
Cc1sc(N)nc1-c1ccccc1	-0.3	0.7	-0.3	4.2	8.8	8.0
Nc1n[nH]c(N)c1N=Nc1ccccc1F	-1.4	13.1	32.3*	5.7	-19.5	5.3
Cc1cccc2c(N=NC(=O)c3ccc(NS(=O)(=O)c4cccs4)cc3)c(O)[nH]c12	27.8*	6.3	1.9	39.0*	21.3	23.5
O=C(NN=C/C=C/c1ccc2c(c1)OCO2)c1ccc(F)cc1	.	-5.7	.	.	.	.
N#Cc1c(Nc2ccccc2)sc(C(=O)c2ccc(F)cc2)c1N	17.0	-11.4	2.4	29.7*	6.9	6.4
COc1ccc(-n2c(CNc3ccc(C)cc3)nnc2SCC(=O)Nc2nc(-c3ccccc3)cs2)cc1	1.7	4.2	-2.3	-1.4	-3.6	0.5
COC(=O)c1sc(SC)c(S(=O)(=O)C(C)C)c1NN=C(C#N)S(=O)(=O)c1ccccn1	.	9.8	.	.	.	.
CCC(OC(=O)c1nsc(Cl)c1Cl)C(=O)NCc1cccs1 (stereo not given)	27.7*	4.6	-0.3	-0.2	-0.2	-0.9
Nc1ccc(O)cc1C(=O)OCC(=O)C12CC3CC(CC(C3)C1)C2	29.1*	-105.8	-12.5	16.3	86.2*	-6.3
O=C(NCc1ccccc1Cl)c1ccc(S(=O)(=O)Nc2cccc(C(F)(F)F)c2)cc1	6.5	4.7	24.7*	-0.7	-3.5	-1.4
CC(=NOCC(=O)OC(C)C(=O)Nc1ccc(C(N)=O)cc1)c1ccc2c(c1)OCO2 (stereo not given)	.	0.1	.	.	.	.
O=C(NCc1ccc(Cl)cc1)c1ccc(S(=O)(=O)N2CCCCC2)cc1	-1.2	0.3	-2.6	2.7	-2.9	-5.6
CCc1ccc(OCC2NCCc3cc(OC)c(OC)cc32)cc1 (stereo not given)	3.3	1.4	-1.9	-3.4	-6.5	3.0
COc1ccc(O)c(-c2c(-c3ccc(Cl)cc3)n[nH]c2C)c1	1.5	2.2	-5.2	1.2	16.4	5.0
CN1CCN(C(=O)CSc2nc(-c3cccs3)cc(-c3cccs3)c2C#N)CC1	27.5*	-19.7	-2.9	4.0	19.1	5.7
CC(CC(=O)Nc1cccnc1)=NNC(=O)c1ccc([N+](=O)[O-])c(Cl)c1	.	1.5	.	.	.	.
CC(CC(=O)Nc1c(C)cc(C)cc1C)=NNC(=O)c1cnccn1	.	0.8	.	.	.	.
CCNc1c([N+](=O)[O-])c(=O)oc2ccccc12	-2.7	7.0	-2.7	8.2	2.4	7.8
Cc1cc(C)nc(SCc2ccc(C(=O)NN=Cc3ccc(C(=O)O)cc3)cc2)n1	.	4.0	.	.	.	.
COc1ccc(Cn2c(O)c(C=Nc3ccccc3C(=O)O)c3ccccc3c2=O)cc1	26.6*	9.4	-5.4	4.1	37.0*	10.1
CCN(CCNS(=O)(=O)c1ccc2c(c1)oc(=O)n2C)c1ccccc1	-0.6	5.1	-1.2	11.7	-5.0	7.2
Nc1ccc2c(c1)C(=NO)c1cc([N+](=O)[O-])ccc1-2	.	.	28.1*	-2.1	-5.1	-5.3
O=S(=O)(NN=Cc1cccn1-c1ccccc1)c1ccc2ccccc2c1	.	2.6	.	.	.	.
Cc1cccc(C)c1NC(=O)CN(C)C(=O)c1ccc(-n2cncn2)c([N+](=O)[O-])c1	-5.1	3.3	2.5	-4.8	7.0	-3.3
